From ChEMBL document CHEMBL1153560, “In vitro activities of doripenem and six comparator drugs against 423 aerobic and anaerobic bacterial isolates from infected diabetic foot wounds” (2008)

Tests used:
Type in all cases: functional
[1] = system: Prevotella bivia; experiment: Antibacterial activity against Prevotella bivia isolated from patient with diabetic foot infection after 44 to 48 hrs by agar dilution method
In short: (§1)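 CLSI M11-A7 agar dilution: serial twofold drug dilutions made on the test day and added to molten agar. Spots of 10^5 CFU were applied by replicator, with drug-free control plates inoculated before and after each set. Incubation was 44 to 48 h at 37°C in an anaerobic chamber. MIC was the lowest concentration giving no growth or a marked change in growth versus controls.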

[2] = system: Clostridium perfringens; experiment: Antibacterial activity against Clostridium perfringens isolated from patient with diabetic foot infection after 44 to 48 hrs by agar dilution method
In short: (§2)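 Agar dilution per CLSI M11-A7. Twofold drug dilutions made on the test day and added to molten agar. Replicator-applied inoculum of 10^5 CFU/spot. Drug-free control plates inoculated before and after each drug set. Incubation at 37°C for 44 to 48 h, anaerobic chamber. MIC taken as the lowest concentration giving no growth or a marked change in growth versus controls.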

[3] = system: Anaerocolumna aminovalerica; experiment: Antibacterial activity against Clostridium aminovalericum isolated from patient with diabetic foot infection after 44 to 48 hrs by agar dilution method; in short: as §1
[4] = system: Clostridium cadaveris; experiment: Antibacterial activity against Clostridium cadaveris isolated from patient with diabetic foot infection after 44 to 48 hrs by agar dilution method; in short: as §1
[5] = system: [Clostridium] innocuum; experiment: Antibacterial activity against Clostridium innocuum isolated from patient with diabetic foot infection after 44 to 48 hrs by agar dilution method; in short: as §1
[6] = system: Lacrimispora sphenoides; experiment: Antibacterial activity against Clostridium sphenoides isolated from patient with diabetic foot infection after 44 to 48 hrs by agar dilution method; in short: as §1
[7] = system: Cutibacterium acnes; experiment: Antibacterial activity against Propionibacterium acnes isolated from patient with diabetic foot infection after 44 to 48 hrs by agar dilution method; in short: as §1
[8] = system: Anaerococcus prevotii; experiment: Antibacterial activity against Anaerococcus prevotii isolated from patient with diabetic foot infection after 44 to 48 hrs by agar dilution method; in short: as §1
[9] = system: Anaerococcus tetradius; experiment: Antibacterial activity against Anaerococcus tetradius isolated from patient with diabetic foot infection after 44 to 48 hrs by agar dilution method; in short: as §1
[10] = system: Finegoldia magna; experiment: Antibacterial activity against Finegoldia magna isolated from patient with diabetic foot infection after 44 to 48 hrs by agar dilution method; in short: as §1
[11] = system: Peptoniphilus asaccharolyticus; experiment: Antibacterial activity against Peptoniphilus asaccharolyticus isolated from patient with diabetic foot infection after 44 to 48 hrs by agar dilution method; in short: as §1
[12] = system: Peptostreptococcus anaerobius; experiment: Antibacterial activity against Peptostreptococcus anaerobius isolated from patient with diabetic foot infection after 44 to 48 hrs by agar dilution method; in short: as §1
[13] = system: Parvimonas micra; experiment: Antibacterial activity against Peptostreptococcus micros isolated from patient with diabetic foot infection after 44 to 48 hrs by agar dilution method; in short: as §1
[14] = system: Bacteroides fragilis; experiment: Antibacterial activity against Bacteroides fragilis isolated from patient with diabetic foot infection after 44 to 48 hrs by agar dilution method; in short: as §1
[15] = system: Bacteroides caccae; experiment: Antibacterial activity against Bacteroides caccae isolated from patient with diabetic foot infection after 44 to 48 hrs by agar dilution method; in short: as §1
[16] = system: Bacteroides ovatus; experiment: Antibacterial activity against Bacteroides ovatus isolated from patient with diabetic foot infection after 44 to 48 hrs by agar dilution method; in short: as §1
[17] = system: Bacteroides fragilis; experiment: Antibacterial activity against Bacteroides fragilis isolated from patient with diabetic foot infection assessed as percent resistant isolates after 44 to 48 hrs by agar dilution method; in short: as §2
[18] = system: Bacteroides caccae; experiment: Antibacterial activity against Bacteroides caccae isolated from patient with diabetic foot infection assessed as percent resistant isolates after 44 to 48 hrs by agar dilution method; in short: as §2
[19] = system: Bacteroides thetaiotaomicron; experiment: Antibacterial activity against Bacteroides thetaiotaomicron isolated from patient with diabetic foot infection assessed as percent resistant isolates after 44 to 48 hrs by agar dilution method; in short: as §2
[20] = system: Bacteroides uniformis; experiment: Antibacterial activity against Bacteroides uniformis isolated from patient with diabetic foot infection after 44 to 48 hrs by agar dilution method; in short: as §1
[21] = system: Phocaeicola vulgatus; experiment: Antibacterial activity against Bacteroides vulgatus isolated from patient with diabetic foot infection after 44 to 48 hrs by agar dilution method; in short: as §1
[22] = system: Porphyromonas asaccharolytica; experiment: Antibacterial activity against Porphyromonas asaccharolyticus isolated from patient with diabetic foot infection after 44 to 48 hrs by agar dilution method; in short: as §1
[23] = system: Porphyromonas somerae; experiment: Antibacterial activity against Porphyromonas somerae isolated from patient with diabetic foot infection after 44 to 48 hrs by agar dilution method; in short: as §1
[24] = system: Bacteroides uniformis; experiment: Antibacterial activity against Bacteroides uniformis isolated from patient with diabetic foot infection assessed as percent resistant isolates after 44 to 48 hrs by agar dilution method; in short: as §2
[25] = system: Parabacteroides merdae; experiment: Antibacterial activity against Parabacteroides merdae isolated from patient with diabetic foot infection assessed as percent resistant isolates after 44 to 48 hrs by agar dilution method; in short: as §2
[26] = system: Porphyromonas asaccharolytica; experiment: Antibacterial activity against Porphyromonas asaccharolyticus isolated from patient with diabetic foot infection assessed as percent resistant isolates after 44 to 48 hrs by agar dilution method; in short: as §2
[27] = system: Porphyromonas somerae; experiment: Antibacterial activity against Porphyromonas somerae isolated from patient with diabetic foot infection assessed as percent resistant isolates after 44 to 48 hrs by agar dilution method; in short: as §2
[28] = system: Prevotella bivia; experiment: Antibacterial activity against Prevotella bivia isolated from patient with diabetic foot infection assessed as percent resistant isolates after 44 to 48 hrs by agar dilution method; in short: as §2
[29] = system: Anaerocolumna aminovalerica; experiment: Antibacterial activity against Clostridium aminovalericum isolated from patient with diabetic foot infection assessed as percent resistant isolates after 44 to 48 hrs by agar dilution method; in short: as §2
[30] = system: Lacrimispora sphenoides; experiment: Antibacterial activity against Clostridium sphenoides isolated from patient with diabetic foot infection assessed as percent resistant isolates after 44 to 48 hrs by agar dilution method; in short: as §2
[31] = system: Cutibacterium acnes; experiment: Antibacterial activity against Propionibacterium acnes isolated from patient with diabetic foot infection assessed as percent resistant isolates after 44 to 48 hrs by agar dilution method; in short: as §2
[32] = system: Anaerococcus prevotii; experiment: Antibacterial activity against Anaerococcus prevotii isolated from patient with diabetic foot infection assessed as percent resistant isolates after 44 to 48 hrs by agar dilution method; in short: as §2
[33] = system: Peptoniphilus asaccharolyticus; experiment: Antibacterial activity against Peptoniphilus asaccharolyticus isolated from patient with diabetic foot infection assessed as percent resistant isolates after 44 to 48 hrs by agar dilution method; in short: as §2
[34] = system: Peptostreptococcus anaerobius; experiment: Antibacterial activity against Peptostreptococcus anaerobius isolated from patient with diabetic foot infection assessed as percent resistant isolates after 44 to 48 hrs by agar dilution method; in short: as §2
[35] = system: Parvimonas micra; experiment: Antibacterial activity against Peptostreptococcus micros isolated from patient with diabetic foot infection assessed as percent resistant isolates after 44 to 48 hrs by agar dilution method; in short: as §2
[36] = system: Anaerococcus vaginalis; experiment: Antibacterial activity against Anaerococcus vaginalis isolated from patient with diabetic foot infection after 44 to 48 hrs by agar dilution method; in short: as §1
[37] = system: Anaerococcus vaginalis; experiment: Antibacterial activity against Anaerococcus vaginalis isolated from patient with diabetic foot infection assessed as percent resistant isolates after 44 to 48 hrs by agar dilution method; in short: as §2

C[C@@H](O)[C@H]1C(=O)N2C(C(=O)O)=C(S[C@@H]3CN[C@H](C(=O)N(C)C)C3)[C@H](C)[C@H]12 [MEROPENEM]
1 mg/L: MIC90 [3] | MIC90 [4] | MIC90 [5] | MIC90 [6] | MIC90 [15] | MIC90 [16] | MIC90 [20] | MIC90 [21]
0%: Activity [17] | Activity [18] | Activity [19] | Activity [24] | Activity [25] | Activity [26] | Activity [27] | Activity [28] | Activity [29] | Activity [30] | Activity [31] | Activity [32] | Activity [33] | Activity [34] | Activity [35] | Activity [37]
0.06 mg/L: MIC50 [1] | MIC50 [3] | MIC50 [4] | MIC50 [5] | MIC50 [6] | MIC50 [10]
0.25 mg/L: MIC90 [7] | MIC90 [12] | MIC90 [13] | MIC90 [14] | MIC50 [15] | MIC50 [16] | MIC50 [20] | MIC50 [21]
0.125 mg/L: MIC90 [1] | MIC50 [7] | MIC90 [8] | MIC90 [9] | MIC90 [10] | MIC90 [11] | MIC50 [12] | MIC50 [13] | MIC50 [14] | MIC90 [36]
≤ 0.015 mg/L: MIC50 [2] | MIC90 [2] | MIC50 [11] | MIC50 [22] | MIC90 [22] | MIC50 [23] | MIC90 [23]
0.03 mg/L: MIC50 [8] | MIC50 [9] | MIC50 [36]

C[C@@H](O)[C@H]1C(=O)N2C(C(=O)O)=C(S[C@@H]3CN[C@H](CNS(N)(=O)=O)C3)[C@H](C)[C@H]12 [DORIPENEM]
0.03 mg/L: MIC90 [2] | MIC90 [22] | MIC90 [23]
0.125 mg/L: MIC90 [1] | MIC90 [7] | MIC90 [10]
≤ 0.015 mg/L: MIC50 [2] | MIC50 [8] | MIC50 [9] | MIC50 [11] | MIC50 [22] | MIC50 [23] | MIC50 [36]
0.25 mg/L: MIC90 [12] | MIC90 [13] | MIC50 [14] | MIC90 [14] | MIC50 [15] | MIC50 [16] | MIC50 [20] | MIC50 [21]
0.06 mg/L: MIC50 [1] | MIC50 [3] | MIC50 [4] | MIC50 [5] | MIC50 [6] | MIC50 [7] | MIC90 [8] | MIC90 [9] | MIC50 [10] | MIC90 [11] | MIC50 [12] | MIC50 [13] | MIC90 [36]
0%: Activity [17] | Activity [18] | Activity [19] | Activity [24] | Activity [25] | Activity [26] | Activity [27] | Activity [28] | Activity [29] | Activity [30] | Activity [31] | Activity [32] | Activity [33] | Activity [34] | Activity [35] | Activity [37]
1 mg/L: MIC90 [3] | MIC90 [4] | MIC90 [5] | MIC90 [6] | MIC90 [15] | MIC90 [16] | MIC90 [20] | MIC90 [21]
